Assay results gathered from unrelated publications.
Protocols differ between the studies behind these lines.
Cell line: MCF7
Read-out: cell growth or viability

For `COc1ccc(C(=O)/C=C/c2cccc(Br)c2)cc1S(N)(=O)=O`, the GI50 was 1600 nM (SRB; 48 h).
With `CCN(CC)CCOc1cc2cc3c(cc2c2nc(OC)c4cc(OC)c(OC)cc4c12)OCO3` the GI50 was at least 100000 nM (MTT; 72 h).
For `COc1cccc(Oc2ccccc2NC(=O)CNC(=O)c2cccc3ccccc23)c1`, the GI50 was 100 nM (SRB; 48 h).
`COc1ccc(-c2ccc(-c3ccc(C(=N)N)nc3)s2)cc1Cl` has a GI50 of 1750 nM (SRB).
`COc1cccc2c1C(=O)c1c(O)c3c(c(O)c1C2=O)C[C@@](O)(C(=O)CO)C[C@@H]3O[C@H]1C[C@H](N)[C@H](O)[C@H](C)O1` gave a GI50 of 20 nM (MTT).
`COc1cc2c(OC)nc3c4cc5c(cc4cc(OCCCN(C)C)c3c2cc1OC)OCO5` gave a GI50 of 27000 nM (MTT; 72 h).
`COc1cc(C(CC(C)=O)NCCc2ccc(O)c(O)c2)ccc1O` (centres unmarked) has a GI50 of 22400 nM (MTT).
The GI50 of `CCN(CC)CCCOc1cc2cc3c(cc2c2nc(OC)c4cc(OC)c(OC)cc4c12)OCO3` is reported as 23000 nM (MTT; 72 h).
`COc1ccc(C(=O)/C=C/c2ccc3ccccc3c2)cc1S(N)(=O)=O` has a GI50 of 1600 nM (SRB; 48 h).
For `COc1cc2c(OC)nc3c4cc5c(cc4cc(O)c3c2cc1OC)OCO5`, the GI50 was 13000 nM (MTT; 72 h).
The GI50 of `COc1ccc(C(=O)/C=C/c2c(F)cccc2Cl)cc1S(N)(=O)=O` is reported as 2200 nM (SRB; 48 h).
`COc1cc2c(cc1O)CC[C@@H]1[C@@H]2CC[C@]2(C)[C@@H](O)CC[C@@H]12` has a GI50 of 600 nM (SRB; 96 h).
With `COc1cc(C(CC(N)=O)NCCc2ccc(O)c(O)c2)ccc1O` (centres unmarked) the GI50 was 26200 nM (MTT).
`COc1ccc(C(=O)/C=C/c2ccccc2Br)cc1S(N)(=O)=O` has a GI50 of 2900 nM (SRB; 48 h).
`COc1cc(C(CC(=O)c2ccc(Br)cc2)NCCc2ccc(O)c(O)c2)ccc1O` (centres unmarked) gave a GI50 of 20 nM (MTT).
`COc1ccc(C(=O)/C=C/c2cccnc2)cc1S(N)(=O)=O` gave a GI50 of 4900 nM (SRB; 48 h).
`CC(=O)c1c(C)c2cnc(Nc3ccc(N4CCNCC4)cn3)nc2n(C2CCCC2)c1=O` has a GI50 of 150 nM (resazurin).
